Assay results published in ChEMBL document CHEMBL4330187, “Synthesis of 5-Thio-α-GalCer Analogues with Fluorinated Acyl Chain on Lipid Residue and Their Biological Evaluation” (2019).
Calls of active or inactive are those of the source. The rule behind the calls is not given here.

What was measured:
Mus musculus [1] = experiment: Immunomodulatory activity in C57BL/6 mouse assessed as serum IFNgamma/IL-4 maximum productivity ratio at 100 ug/kg, ip by ELISA; type: functional
How it was run: (§1)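 Glycolipid given once i.p. to B6 mice at 100 μg/kg in 0.1 mL vehicle. Serum IL-4 and IFN-γ followed over time after injection, three mice per group, each serum sampled individually. IFN-γ/IL-4 selectivity expressed two ways: ratio of areas under the time–concentration curves, and ratio of peak (maximum) production.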

Mus musculus [2] = experiment: Immunomodulatory activity in C57BL/6 mouse assessed as serum IFNgamma/IL-4 AUC ratio at 100 ug/kg, ip by ELISA; type: functional; how it was run: as §1
Mus musculus [3] = experiment: Immunomodulatory activity in C57BL/6 mouse assessed as increase in IFN-gamma secretion in serum at 100 ug/kg, ip by ELISA; type: functional, organism-based; how it was run: as §1
Mus musculus [4] = experiment: Immunomodulatory activity in C57BL/6 mouse assessed as increase in IL-4 secretion in serum at 100 ug/kg, ip by ELISA; type: functional, organism-based; how it was run: as §1
Mus musculus [5] = experiment: Immunomodulatory activity in C57BL/6 mouse assessed as increase in IL-4 secretion in serum at 100 ug/kg, ip after 3 hrs by ELISA; type: functional, organism-based; how it was run: as §1

`CCCCCCCCCCCCCC[C@@H](O)[C@@H](O)[C@H](CO[C@H]1S[C@H](CO)[C@H](O)[C@H](O)[C@H]1O)NC(=O)C(F)(F)C(F)(F)C(F)(F)C(F)(F)C(F)(F)C(F)(F)C(F)(F)F` was tested, and the Ratio (Mus musculus [1]) was 9 and the Ratio (Mus musculus [2]) was 26.7.
`CCCCCCCCCCCCCC[C@@H](O)[C@@H](O)[C@H](CO[C@H]1S[C@H](CO)[C@H](O)[C@H](O)[C@H]1O)NC(=O)C(F)(F)C(F)(F)C(F)(F)C(F)(F)C(F)(F)C(F)(F)C(F)(F)C(F)(F)C(F)(F)C(F)(F)C(F)(F)C(F)(F)C(F)(F)F` gave a Ratio (Mus musculus [1]) of 0.59 and a Ratio (Mus musculus [2]) of 0.58.
In the case of `CCCCCCCCCCCCCC[C@@H](O)[C@@H](O)[C@H](CO[C@H]1O[C@H](CO)[C@H](O)[C@H](O)[C@H]1O)NC(=O)C(F)(F)C(F)(F)C(F)(F)C(F)(F)C(F)(F)C(F)(F)C(F)(F)C(F)(F)C(F)(F)C(F)(F)C(F)(F)C(F)(F)C(F)(F)F`, the Activity (Mus musculus [3]) is reported as “inactive” and the Activity (Mus musculus [4]) is reported as “inactive”.
With `CCCCCCCCCCCCCC[C@@H](O)[C@@H](O)[C@H](CO[C@H]1S[C@H](CO)[C@H](O)[C@H](O)[C@H]1O)NC(=O)CCCCCCC(F)(F)F` the Activity (Mus musculus [3]) was “inactive” and the Activity (Mus musculus [4]) was “inactive”.
In the case of `CCCCCCCCCCCCCC[C@@H](O)[C@@H](O)[C@H](CO[C@H]1O[C@H](CO)[C@H](O)[C@H](O)[C@H]1O)NC(=O)CCCCCCC(F)(F)F`, the Activity (Mus musculus [3]) is reported as “inactive” and the Activity (Mus musculus [4]) is reported as “inactive”.
For `CCCCCCCCCCCCCCCCCCCCCCCCCC(=O)N[C@@H](CO[C@H]1O[C@H](CO)[C@H](O)[C@H](O)[C@H]1O)[C@H](O)[C@H](O)CCCCCCCCCCCCCC` [RGI-7000], the Activity (Mus musculus [5]) was “Active”, the Activity (Mus musculus [3]) was “Active” and the Ratio (Mus musculus [1]) was 2.8. The Ratio (Mus musculus [2]) was 12.1.
Compound `CCCCCCCCCCCCCC[C@@H](O)[C@@H](O)[C@H](CO[C@H]1O[C@H](CO)[C@H](O)[C@H](O)[C@H]1O)NC(=O)C(F)(F)C(F)(F)C(F)(F)C(F)(F)C(F)(F)C(F)(F)C(F)(F)F` has a Ratio (Mus musculus [1]) of 3.4 and a Ratio (Mus musculus [2]) of 5.8.
